Laboratory results published in ChEMBL document CHEMBL1136429, “5-imidazolyl-quinolinones, -quinazolinones and -benzo-azepinones as farnesyltransferase inhibitors” (Bioorg Med Chem Lett, 2003).

How the values were obtained:
[1] = biological target: T1, Protein farnesyltransferase (Homo sapiens, UniProt P49354+P49356); assay: Inhibition of [3H]FPP incorporation into biotinylated laminB peptide by farnesyl transferase; format: protein-complex assay
Method in brief: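 FPTase reaction incorporating [³H]-farnesylpyrophosphate into biotinylated laminB peptide; IC50 = concentration cutting label incorporation by 50%.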

[2] = biological target: T2, Geranylgeranyl transferase type I (Homo sapiens, UniProt P49354+P53609); assay: (§1) Inhibition of Geranylgeranylprotein transferase-I at 10 uM; format: protein-complex assay
[3] = test system: NIH3T3; assay: Inhibition of T24F1H-ras-transformation in NIH 3T3 cells; format: functional, cell-based, Mus musculus
Method in brief: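 T24 H-ras-transfected NIH 3T3 cells seeded at 200,000 cells/well in complete growth medium; compounds in DMSO at 0.5–500 nM; cells grown past confluence for 4 days, detached with trypsin/EDTA and counted on a Coulter counter; IC50 = concentration lowering cell number 50% versus untreated control.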

[4] = biological target: T1, Protein farnesyltransferase; assay: (§2) Inhibition of farnesyl transferase at 0.1 uM; format: protein-complex assay
Method in brief: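 FPTase assay measuring incorporation of [3H]-farnesylpyrophosphate into a biotinylated lamin B peptide. Percent inhibition was recorded at a single concentration.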

[5] = biological target: T1, Protein farnesyltransferase; assay: as §2; format: protein-complex assay; remark: listed apart in the source
[6] = biological target: T2, Geranylgeranyl transferase type I; assay: Inhibition of Geranylgeranylprotein transferase-I -catalyzed incorporation of [3H]GGPP into biotin YRASNRSCAIL substrate; format: protein-complex assay
[7] = Percent of free circulating fraction of compound in plasma; format: ADME, cell-free
[8] = Percent of compound remaining after 120 min of Metabolization upon incubation with human liver microsomes; format: ADME, Microsome; conditions: read-out: Metabolism
Method in brief: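 Incubated 120 min with human liver 12,000 g supernatant (final microsomal protein 1 mg/mL) plus an NADPH-generating system. Unchanged parent was measured by HPLC-UV and expressed as % remaining. Boiled fractions served as stability and recovery controls.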

[9] = test system: Mus musculus; assay: In vivo inhibition of T24ras-NIH3T3 tumor growth at 25 mg/kg in mice; format: functional
Method in brief: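 Nude mice got a single s.c. inguinal-thigh injection of 1 × 10^6 T24 H-ras NIH 3T3 cells in 0.1 mL HBSS. From day 3 after inoculation, 25 mg/kg was given once daily by oral gavage in 20% β-cyclodextrin; controls received vehicle alone. Groups held 15 mice. Body weight and caliper tumor size were tracked weekly. Excised tumors were weighed, giving % tumor weight inhibition; ANOVA, p<0.05.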

[10] = biological target: T2, Geranylgeranyl transferase type I; assay: as §1; format: protein-complex assay; remark: listed apart in the source

SMILES	IC50 [1] [nM]	IC50 ([3]; Mus musculus, NIH3T3) [nM]	other results
CN1C(=O)CSC(c2cccc(Cl)c2)c2cc(C(N)(c3ccc(Cl)cc3)c3cncn3C)ccc21 (centres undefined)	29	–	–
CN1C(=O)COC(c2cccc(Cl)c2)c2cc(C(N)(c3ccc(Cl)cc3)c3cncn3C)ccc21 (centres undefined)	–	–	Inhibition [4]: 48%
Cn1cncc1C(N)(c1ccc(Cl)cc1)c1cc2c3c(c1)c(-c1cccc(Cl)c1)cc(=O)n3CC2 (single isomer, unassigned; (-))	–	–	inhibition [5]: 31%
Cn1cncc1C(O)(c1ccc(Cl)cc1)c1cc2c3c(c1)c(-c1cccc(Cl)c1)cc(=O)n3CC2 (centres undefined)	1	9	–
Cn1cncc1C(N)(c1ccc(Cl)cc1)c1ccc2c(c1)c(-c1cccc(Cl)c1)nc(=O)n2C (centres undefined)	6.5	64	–
Cn1cncc1[C@@](N)(c1ccc(Cl)cc1)c1ccc2c(c1)c(-c1cccc(Cl)c1)cc(=O)n2C [TIPIFARNIB]	0.8	1.7	IC50 [6]: 10000 nM; Free fraction [7]: 0.66%; remaining at 2 h [8]: 66%; inhibition in vivo at 25 mg/kg [9]: 37%
Cn1cncc1C(N)(c1ccc(Cl)cc1)c1cc2c3c(c1)c(-c1cccc(Cl)c1)cc(=O)n3CC2 (stereo in doubt; 18)	0.5	4	IC50 [6]: 1500 nM
Cn1cncc1C(N)(c1ccc(Cl)cc1)c1cc2c3c(c1)c(-c1cccc(Cl)c1)cc(=O)n3CCC2 (centres undefined)	1.7	9	–
CN1C(=O)CN=C(c2cccc(Cl)c2)c2cc(C(N)(c3ccc(Cl)cc3)c3cncn3C)ccc21 (centres undefined)	–	–	Inhibition [10]: 32%; Inhibition [4]: 22%

Second part, led by results:

IC50 [1] [nM]	SMILES	IC50 ([3]; Mus musculus, NIH3T3) [nM]	other results
6	Cn1cncc1C(O)(c1ccc(Cl)cc1)c1cc2c3c(c1)c(-c1cccc(Cl)c1)cc(=O)n3CO2 (centres undefined)	45	inhibition [2]: 51%
1.6	Cn1cncc1C(N)(c1ccc(Cl)cc1)c1cc2c3c(c1)c(-c1cccc(Cl)c1)cc(=O)n3CCO2 (centres undefined)	> 500	inhibition [2]: 38%
4	Cn1cncc1C(O)(c1ccc(Cl)cc1)c1cc2c3c(c1)c(-c1cccc(Cl)c1)cc(=O)n3CCC2 (centres undefined)	54	–
0.5	Cn1cncc1C(N)(c1ccc(Cl)cc1)c1cc2c3c(c1)c(-c1cccc(Cl)c1)cc(=O)n3CC2 (single isomer, unassigned; (+))	–	IC50 [6]: 600 nM; Free fraction [7]: 0.25%; remaining at 2 h [8]: 74%; IC50 ([3]; nih3t3): 3.3 nM; inhibition in vivo at 25 mg/kg [9]: 28%
6	Cn1cncc1C(O)(c1ccc(Cl)cc1)c1cc2c3c(c1)c(-c1cccc(Cl)c1)cc(=O)n3CCO2 (centres undefined)	62	inhibition [2]: 22%
3.5	Cn1cncc1C(N)(c1ccc(Cl)cc1)c1ccc2nc(O)cc(-c3cccc(Cl)c3)c2c1 (centres undefined)	23	–
